This is an account of results in ChEMBL document CHEMBL1944562, “Design, synthesis of some new (2-aminothiazol-4-yl)methylester derivatives as possible antimicrobial and antitubercular agents” (2012).

Each structure is given as a SMILES string. ≈ marks a conversion by molar mass, not a printed value.

Format in all cases: functional
Test [1] deals with Aspergillus flavus. Briefly: Antifungal activity against Aspergillus flavus NCIM N0.524 after 3 to 4 days by serial plate dilution method.
Test [2] concerns Pseudomonas aeruginosa. Description: Antibacterial activity against Pseudomonas aeruginosa ATCC 27853 at MIC after 3 to 4 days. In short, it runs like this: (§1)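 Agar well diffusion on seeded agar plates, 20 mL agar per dish, dried 1 h at 37 °C. Wells punched and loaded with test compound in DMSO at its MIC. DMSO-only control. Plates run in triplicate and kept 3-4 days at 37 °C. Inhibition zone diameter measured.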

Test [3] relates to Mycolicibacterium fortuitum. Briefly: Antitubercular activity against Mycobacterium fortuitum ATCC 19542 after 7 days by resazurin assay. As to conditions: ATCC 19542, 168 h. The method in brief:
(§2)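 Middlebrook 7H9 broth with 10% OADC, culture adjusted to McFarland 2. 50 µL culture added to 150 µL fresh medium. Stocks at 2 mg/mL in DMF, tested first at 1, 10 and 100 µg/mL, then at 0.3125-5 µg/mL. DMF controls. After 7 days at 37 °C, 0.01% resazurin added. Blue-to-pink change read for MIC.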
In general terms: Resazurin is reduced to fluorescent resorufin, in cell work by metabolically active cells.

Test [4] has as its system Bacillus subtilis. Description: Antibacterial activity against Bacillus subtilis after 16 to 18 hrs by […].
The subject of test [5] is Klebsiella pneumoniae. Briefly: Antibacterial activity against Klebsiella pneumoniae after 16 to 18 hrs by […].
For test [6], the system named is Mycobacterium tuberculosis. Description: Antitubercular activity against Mycobacterium tuberculosis H37Rv after 7 days by resazurin assay. The conditions noted are these: 168 h. In short, it runs like this: (§3)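 M. tuberculosis H37Rv ATCC 27294 grown in Middlebrook 7H9 broth with 10% OADC and adjusted to McFarland 2. Culture was diluted 1:4 into fresh medium. Compounds came from 2 mg/mL DMF stocks, screened first at 1, 10 and 100, then at 0.3125–5. DMF-only controls were included. After 7 days at 37 °C, 0.01% resazurin was added; a blue-to-pink change marked growth, and the MIC was read.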

Test [7] deals with Mycolicibacterium smegmatis. Briefly: Antitubercular activity against Mycobacterium smegmatis ATCC 19420 after 7 days by resazurin assay. As to conditions: ATCC 19420, 168 h. The method in brief:
as §2

In test [8] the test system is Bacillus subtilis. Briefly: Antibacterial activity against Bacillus subtilis at MIC after 3 to 4 days. In short, it runs like this:
as §1

In test [9] the test system is Staphylococcus aureus. Description: Antibacterial activity against Staphylococcus aureus ATCC 25923 at […] after 3 to 4 days. The method in brief: as §1
Test [10] deals with Aspergillus fumigatus. Briefly: Antifungal activity against Aspergillus fumigatus NCIM N0.902 at MIC after 3 to 4 days. In short, it runs like this:
(§4)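 Fungal suspension made by transferring a loopful of culture to 3 mL saline and seeding agar plates, 20 mL agar per dish, dried 1 h at 37 °C. Punched wells loaded with test compound in DMSO at its MIC. DMSO-only control. Triplicate plates held 3-4 days at 37 °C. Inhibition zone diameter measured.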

The test system of test [11] is Trichophyton mentagrophytes. Briefly: Antifungal activity against Trichophyton mentagrophytes after 3 to 4 days by serial plate dilution method.
Test [12] relates to Candida albicans. Briefly: Antifungal activity against Candida albicans at MIC after 3 to 4 days. The method in brief: as §4
The test system of test [13] is Aspergillus fumigatus. Briefly: Antifungal activity against Aspergillus fumigatus NCIM N0.902 after 3 to 4 days by serial plate dilution method.
The test system of test [14] is Staphylococcus aureus. Briefly: Antibacterial activity against Staphylococcus aureus ATCC 25923 after 16 to 18 hrs by serial plate dilution method.
The test system of test [15] is Escherichia coli. Briefly: Antibacterial activity against Escherichia coli ATCC 25922 at MIC after 3 to 4 days. In short, it runs like this:
as §1

The subject of test [16] is Talaromyces marneffei. Briefly: Antifungal activity against Penicillium marneffei at MIC after 3 to 4 days. The method in brief: as §4
Test [17] deals with Aspergillus flavus. Briefly: Antifungal activity against Aspergillus flavus NCIM N0.524 at MIC after 3 to 4 days. The method in brief:
as §4

In test [18] the test system is Talaromyces marneffei. Description: Antifungal activity against Penicillium marneffei after 3 to 4 days by serial plate dilution method.
Test [19] relates to Pseudomonas aeruginosa. Briefly: Antibacterial activity against Pseudomonas aeruginosa ATCC 27853 after 16 to 18 hrs by […].
Test [20] has as its system Trichophyton mentagrophytes. Briefly: Antifungal activity against Trichophyton mentagrophytes at MIC after 3 to 4 days. In short, it runs like this:
as §4

The test system of test [21] is Candida albicans. Description: Antifungal activity against Candida albicans after 3 to 4 days by serial plate dilution method.
For test [22], the system named is Mycobacterium tuberculosis. Description: Antitubercular activity against Mycobacterium tuberculosis H37Rv assessed as growth inhibition after 7 days by resazurin assay. The method in brief: as §3
Test [23] deals with Escherichia coli. Briefly: Antibacterial activity against Escherichia coli ATCC 25922 after 16 to 18 hrs by […].
Test [24] deals with Klebsiella pneumoniae. Description: Antibacterial activity against Klebsiella pneumoniae at MIC after 3 to 4 days. In short, it runs like this:
as §1

As usually defined, the MIC is the lowest concentration found to suppress growth. Lower therefore signals greater potency. With `N#Cc1ccccc1C(=O)OCc1csc(N)n1`, the MIC in the test with Aspergillus flavus [1] is 12.5 µg/mL (≈ 48.2 µM); in test [3] it was above 100 µg/mL; in the test with Bacillus subtilis [4], 25 µg/mL (≈ 96.4 µM); with Klebsiella pneumoniae [5], 12.5 µg/mL (≈ 48.2 µM); in [6] it was 5 µg/mL (≈ 19.3 µM); in [7], above 100 µg/mL. Moreover, the MIC was found to be 25 µg/mL (≈ 96.4 µM) in [11]; 12.5 µg/mL (≈ 48.2 µM) with Aspergillus fumigatus [13]; 12.5 µg/mL (≈ 48.2 µM) against Staphylococcus aureus [14]; 25 µg/mL (≈ 96.4 µM) in the test with Talaromyces marneffei [18]; 6.25 µg/mL (≈ 24.1 µM) against Pseudomonas aeruginosa [19]; 6.25 µg/mL (≈ 24.1 µM) in the test on Candida albicans [21]. Further, it took 6.25 µg/mL (≈ 24.1 µM) to inhibit growth in the test with Escherichia coli [23] (MIC). Besides, the “diameter of the inhibition zone (DIZ)” value with Pseudomonas aeruginosa [2] is 16 mm; in the test on Bacillus subtilis [8] it was below 10 mm; in the test with Staphylococcus aureus [9], 11 mm; with Aspergillus fumigatus [10], 11 mm; with Candida albicans [12] it was 16 mm; in the test with Escherichia coli [15], 16 mm. Further, the “diameter of the inhibition zone (DIZ)” value in the test on Talaromyces marneffei [16] is reported as below 10 mm; with Aspergillus flavus [17], 11 mm; in [20] it was below 10 mm; with Klebsiella pneumoniae [24] it was 11 mm. For the same molecule, the “growth inhibition (GI)” value in [22] is below 90%.

Regarding `Nc1nc(COC(=O)c2cccc([N+](=O)[O-])c2Cl)cs1`, the MIC against Aspergillus flavus [1] is 25 µg/mL (≈ 79.7 µM); in test [3] it was 10 µg/mL (≈ 31.9 µM); with Bacillus subtilis [4], 12.5 µg/mL (≈ 39.8 µM); against Klebsiella pneumoniae [5], 6.25 µg/mL (≈ 19.9 µM); in test [6] it was 0.625 µg/mL (≈ 1.99 µM); in test [7], 1 µg/mL (≈ 3.19 µM). Besides, the minimum inhibitory concentration (MIC) in test [11] came out at 25 µg/mL (≈ 79.7 µM); with Aspergillus fumigatus [13], 25 µg/mL (≈ 79.7 µM); in the test on Staphylococcus aureus [14], 12.5 µg/mL (≈ 39.8 µM); in the test on Talaromyces marneffei [18], 12.5 µg/mL (≈ 39.8 µM); against Pseudomonas aeruginosa [19] it was 25 µg/mL (≈ 79.7 µM); in the test with Candida albicans [21], 25 µg/mL (≈ 79.7 µM). In the test with Escherichia coli [23], this molecule had an MIC of 12.5 µg/mL (≈ 39.8 µM). The “diameter of the inhibition zone (DIZ)” value with Pseudomonas aeruginosa [2] is reported as below 10 mm; with Bacillus subtilis [8], 11 mm; in the test with Staphylococcus aureus [9], 11 mm; in the test on Aspergillus fumigatus [10], below 10 mm; in the test with Candida albicans [12], below 10 mm; in the test with Escherichia coli [15], 11 mm. In addition, the “diameter of the inhibition zone (DIZ)” value in the test on Talaromyces marneffei [16] was 11 mm; in the test on Aspergillus flavus [17], below 10 mm; in test [20], below 10 mm; in the test on Klebsiella pneumoniae [24] it was 16 mm. Moreover, the “growth inhibition (GI)” value in test [22] was found to be 90%.

With `Nc1nc(COC(=O)c2ccc3ccccc3c2)cs1`, the MIC against Aspergillus flavus [1] was 12.5 µg/mL (≈ 44 µM); in test [3], 10 µg/mL (≈ 35.2 µM); against Bacillus subtilis [4] it was 6.25 µg/mL (≈ 22 µM); with Klebsiella pneumoniae [5], 6.25 µg/mL (≈ 22 µM); in test [6] it was 2.5 µg/mL (≈ 8.79 µM); in test [7], 10 µg/mL (≈ 35.2 µM). Also, the MIC is 12.5 µg/mL (≈ 44 µM) in [11]; 12.5 µg/mL (≈ 44 µM) against Aspergillus fumigatus [13]; 6.25 µg/mL (≈ 22 µM) in the test on Staphylococcus aureus [14]; 12.5 µg/mL (≈ 44 µM) in the test on Talaromyces marneffei [18]; 6.25 µg/mL (≈ 22 µM) against Pseudomonas aeruginosa [19]; 6.25 µg/mL (≈ 22 µM) in the test on Candida albicans [21]. Also, inhibition of growth in the test on Escherichia coli [23] (MIC) required 6.25 µg/mL (≈ 22 µM). Further, the “diameter of the inhibition zone (DIZ)” value is listed as 16 mm with Pseudomonas aeruginosa [2]; 16 mm in the test on Bacillus subtilis [8]; 16 mm with Staphylococcus aureus [9]; 11 mm with Aspergillus fumigatus [10]; 16 mm in the test on Candida albicans [12]; 16 mm with Escherichia coli [15]. Also, the “diameter of the inhibition zone (DIZ)” value in the test on Talaromyces marneffei [16] is listed as 11 mm; in the test with Aspergillus flavus [17] it was 11 mm; in test [20] it was 11 mm; in the test with Klebsiella pneumoniae [24], 16 mm. Besides, the “growth inhibition (GI)” value in test [22] is on record as below 90%.
